Compounds with a hit are over-represented: about 12% of the library has one in this group of screens.
ABCB1 block – blocks JC-1 efflux by human ABCB1 transporter; 190,000 tested, 0.067% active; inhibition, % at 6.6 µM; CCRF-Adr cells, flow cytometry; AID 1326; P08183; in the data active = inhibition above about 40%;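 note: 0% = vehicle and 100% = reference inhibitor; higher value means more JC-1 retained so stronger ABCB1 efflux block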
ABCG2 inh – inhibitors of human ABCG2 transporter, ABCB1 counter-screen; inhibition, % at 6.6 µM; Q9UNQ0; IgMXP3 cells, JC-1 efflux, flow cytometry; 190,000 tested, 0.1% active;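 active = inhibition above 80%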;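 note: 0% = DMSO and 100% = nicardipine control wells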
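Incubation: cells with compound and JC-1, 10 min at 25 °C, rotating, no wash / Test system: IgMXP3 (ABCG2) plus far-red-tagged CCRF-Adr (ABCB1) cells / Compound dosing: one concentration, 6.6 µM final / Also added: JC-1 fluorescent substrate / Evaluation: efflux inhibition in percent versus controls / Detection: flow cytometry, 530 nm JC-1 signal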
RAM network inh – yeast RAM network inhibition | S. cerevisiae dse1pr::URA3 reporter, 5-FOA growth OD615, 2 d; analog-sensitive cbk1-as2 kinase mutant strain | inhibition, % at 50 µM | 190,000 tested, 1.8% active;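 active = inhibition above a set limit, 3 SD over mean compound inhibition, cut at about 8.4% in these data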;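 note: 0% = DMSO-only wells with no growth and 100% = 10 µM 1-NA-PP1 full growth; inhibition rescues growth on 5-FOA so higher OD means more RAM inhibition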
L major viab – reduces viability of Leishmania major promastigotes; 200,000 tested, 9% active; inhibition, % at 10 µM; resazurin fluorescence viability; in the data active = inhibition above about 50%;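 note: promastigotes grown with compound for 44 hours at 28 °C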
WT yeast gro inh – growth inhibition of WT yeast, mitochondrial fusion screen | mitochondrial fusion phenotypic screen, WT strain | inhibition, % at 10 µM | 190,000 tested, 2.1% active | AID 1362; in the data active = inhibition above about 58%; tested in S. cerevisiae
ABCB1 confirm – confirmation of human ABCB1 transporter inhibitors, ABCG2 counter-screen | CCRF-Adr cells, JC-1 efflux, flow cytometry | AID 1451 | shares compounds with ABCG2 inh | 270 tested, 7% active | inhibition, % at 6.6 µM;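 active = inhibition of pump activity above 50%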;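 note: 0% = DMSO and 100% = nicardipine full pump inhibition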
ABCG2 single pt – inhibits human ABCG2 efflux, confirmed at single point; shares compounds with ABCG2 inh; IgMXP3 cells, JC-1 efflux, flow cytometry; inhibition, % at 6.6 µM; 270 tested, 6% active; AID 1453;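 active = inhibition above 50%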;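 note: 0% = DMSO wells and 100% = nicardipine pump inhibitor wells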
IgMXP3 fluor – counter-screen for ABCG2 inhibitors: compound fluorescence in IgMXP3 cells. compound autofluorescence 488/530 nm, flow; active compounds read high. fluorescence at 6.6 µM. 270 tested, 30% active. shares compounds with ABCG2 inh. AID 1480;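 active = fluorescence in ABCG2-expressing cells above the plate's control-well mean plus 3 SD, cut at about 15 in these data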;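 note: median cell fluorescence with compound minus that of DMSO-treated control cells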
CCRF-Adr fluor – CCRF-Adr autofluorescence flag for ABCB1 confirmation; shares compounds with ABCG2 inh; CCRF-Adr cells, compound autofluorescence 488/530 nm, flow cytometry; active compounds read high; fluorescence at 6.6 µM; 270 tested, 30% active; AID 1483;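 active = fluorescence beyond the plate control mean plus 3 SD, with a fluorescence-to-maximum score over 2, cut at about 25 in these data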
Numbers without * were called inactive; / = no result shown; + = active, no number.

SMILES | ABCB1 block | ABCG2 inh | RAM network inh | L major viab | WT yeast gro inh | ABCB1 confirm | ABCG2 single pt | IgMXP3 fluor | CCRF-Adr fluor
C[n+]1cc(C(=O)N2CCCCC2)ccc1/C=C/c1c[nH]c2ccccc12 | 1 | 1 | 1 | 0 | 9 | / | / | / | /
CCN(CC)c1ccc(/C=c2\sc3nnc(-c4ccccc4Cl)n3c2=O)cc1 | 60* | 78 | 6 | -5 | 16 | 28 | -54 | 202* | 204*
CCn1c(SCC(=O)N2CCc3ccccc32)nnc1-c1ccco1 | 7 | 37 | 1 | -1 | -3 | / | / | / | /
O=[N+]([O-])c1cc(Cl)ccc1NCCNS(=O)(=O)c1ccccc1 | 3 | 119* | 7 | 1 | 1 | 7 | 18 | 2.3 | 32*
CCc1ccc(NC(=O)CSc2nc3ccccc3c(=O)n2CCCC(=O)N2CCCC2)cc1 | 71* | 70 | 5 | 0 | -8 | 24 | 44 | -3.4 | -5.6
N=c1oc2c3c4c(cc2cc1C(=O)Nc1ccccc1)CCCN4CCC3 | 131* | + | 3 | 45 | 34 | -14 | -78 | 625* | 666*
CC(C)n1c(O)c(N=NC(=O)Cn2ccc(C(F)(F)F)n2)c2ccccc21 | 1 | 89* | 1 | -8 | 0 | 16 | 17 | 2.9 | 28*
S=c1[nH]nc(-c2ccc3ccccc3n2)n1-c1ccc2ncccc2c1 | 0 | 64 | 3 | 88* | 17 | 6 | 11 | 32* | 20
CCCCN(CC)S(=O)(=O)c1ccc(C(=O)Nc2nnc(COC)o2)cc1 | 3 | 15 | 0 | 2 | 19 | / | / | / | /
CC(Cc1cccs1)NC(=S)Nc1ccc(Cl)c(Cl)c1 (stereo not drawn) | 1 | 61 | 3 | 71* | 57 | -4 | 7 | 3.2 | 10
CC(CS(=O)(=O)c1cccc2cccnc12)N1CCCCC1 (stereo not drawn) | 0 | 5 | 2 | -7 | -2 | / | / | / | /
C/C(=N\NC(=O)C1CC1)c1cccs1 | 0 | 3 | 3 | -1 | -2 | / | / | / | /
Cc1nc2ccccc2c(=O)n1NC(=O)C1CC1C (stereo not drawn) | 0 | 1 | 1 | -5 | -10 | / | / | / | /
CC(=O)Nc1ccc(S(=O)(=O)N2CCCCC2c2cccnc2)cc1 (stereo not drawn) | 1 | 1 | 2 | 3 | 4 | / | / | / | /
Cc1ccc(S(=O)(=O)N/N=C2/CCCCC2C2CCCCC2)cc1[N+](=O)[O-] (stereo not drawn) | 0 | 34 | 3 | -3 | 47 | / | / | / | /
Cc1ccc(SCc2cc(=O)[nH]c(Nc3nc(C)c4ccc(C)cc4n3)n2)cc1 | 1 | 5 | 5 | 35 | 13 | / | / | / | /
O=C(/C=C/c1cccc([N+](=O)[O-])c1)Nc1cccc(NC(=O)c2cccs2)c1 | + | + | 7 | 12 | -1 | 13 | 31 | -0.59 | 0.66
COc1ccccc1NC(=O)Nc1ccc(Cc2ccncc2)cc1 | 0 | 5 | 1 | 12 | 10 | / | / | / | /
COc1ccc([N+](=O)[O-])cc1NC(=O)C(C)Sc1ccc(C)cc1 (stereo not drawn) | 2 | 82* | 9.2* | 3 | 4 | 5 | 35 | 3.6 | 3.8
Cn1c(Sc2ccc(C(F)(F)F)cc2[N+](=O)[O-])nnc1-c1ccccc1 | 1 | 1 | -1 | 30 | 4 | / | / | / | /
CSc1nc(N2CCCC2)c2c(c1C#N)CC(C)(C)OC2 | 7 | 63 | 0 | 0 | 4 | 16 | 32 | 0.96 | 0.11
COc1ccc2c(c1)CC/C(=C\C=C\c1ccccc1OC)C2=O | 0 | -2 | 8 | 4 | 28 | / | / | / | /
Cc1cc(NC(=O)c2cc([N+](=O)[O-])cc([N+](=O)[O-])c2)n(-c2ccccc2)n1 | 0 | 84* | 1 | 89* | 1 | 2 | 32 | 2.2 | -2.2
Cc1nc2cc(-c3cccc(F)c3)nn2c(N2CCN(C(=O)c3ccco3)CC2)c1C | 63* | 91* | 6 | 11 | -13 | 52* | 50* | -2.3 | -4.8

Source: PubChem
